Assay results as given in ChEMBL document CHEMBL3425494, “Design, synthesis, and antitumor evaluation of novel histone deacetylase inhibitors equipped with a phenylsulfonylfuroxan module as a nitric oxide donor” (J Med Chem, 2015).
pIC50: −log10 of the molar value. The source made the active and inactive calls. The calls are words filed in the database; no cut-off is given here.

Columns and labels:
[1] = Cytotoxicity against human HCT116 cells assessed as growth inhibition after 48 hrs by MTT assay; format: functional, cell-based; settings: HCT-116, 48 h
[2] = Cytotoxicity against human MDA cells assessed as growth inhibition after 48 hrs by MTT assay; format: functional, cell-based
[3] = Cytotoxicity against human ES2 cells assessed as growth inhibition after 48 hrs by MTT assay; format: functional, cell-based; settings: ES-2, 48 h
[4] = Cytotoxicity against human KG1 cells assessed as growth inhibition after 48 hrs by MTT assay; format: functional, cell-based; settings: KG-1, 48 h
HUVEC = experiment: Cytotoxicity against HUVEC assessed as growth inhibition after 48 hrs by MTT assay; format: cell-based; settings: Homo sapiens
HEL [5] = experiment: Cell cycle arrest in human HEL cells assessed as accumulation at G2 phase at 0.5 uM after 48 hrs by propidium iodide staining-based flow cytometric analysis (reference value: 5.28%); format: functional
HEL [6] = experiment: Antitumor activity against human HEL cells xenografted in BALB/c-nu mouse assessed as inhibition of tumor growth at 100 mg/kg/day, po administered for 21 days measured every 3 days during compound dosing relative to control; format: functional; settings: read-out: TGI
Procedure, shortened: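 HEL s.c. xenografts in male BALB/c-nu mice (6–8 weeks), randomized at ~100 mm³, 6 per group; daily oral dosing for 21 days versus PBS/DMSO vehicle group. […] Student's two-tailed t test, p < 0.05.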

HEL [7] = experiment: Antitumor activity against human HEL cells xenografted in BALB/c-nu mouse assessed as decrease in tumor volume at 120 mg/kg/day, po administered for 21 days measured every 3 days during compound dosing relative to control; format: functional
HEL [8] = experiment: Antitumor activity against human HEL cells xenografted in po dosed BALB/c-nu mouse administered for 21 days measured every 3 days during compound dosing; format: functional, organism-based
Procedure, shortened: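 Subcutaneous HEL xenograft in right flank of male athymic nude mice, 6 per group, dosing started at ~100 mm³. Oral administration at 100 or 120 mg/kg/day for 21 consecutive days; controls given PBS containing DMSO. Tumors measured by caliper every 3 days (V = ab²/2); tumors weighed after sacrifice; mean ± SD.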

Mus musculus = experiment: Toxicity in BALB/c-nu mouse xenografted with human HEL cells assessed as effect on spleen at 120 mg/kg/day, po administered for 21 days; format: organism-based; parameters: route oral; settings: in vivo, 504 h
Procedure, shortened: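 Nude mice bearing HEL xenografts dosed orally 120 mg/kg/day for 21 days, 6 per group, controls on PBS/DMSO vehicle. After treatment, mice sacrificed and dissected to examine internal organs.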

Histone deacetylase 3 = Histone deacetylase 3 (Homo sapiens, UniProt O15379); experiment: Inhibition of full length human recombinant HDAC3 expressed in baculovirus infected insect S9 cells using Ac-Leu-GlyLys(Ac)-AMC as substrate after 30 mins by fluorescence assay
Histone deacetylase 4 = Histone deacetylase 4 (Homo sapiens, UniProt P56524); experiment: Inhibition of human recombinant HDAC4 expressed in baculovirus infected insect S9 cells using Ac-Leu-GlyLys(Tfa)-AMC as substrate after 30 mins by fluorescence assay
Histone deacetylase 11 = biological target: T1, Histone deacetylase 11 (Homo sapiens, UniProt Q96DB2); experiment: Inhibition of full length human recombinant HDAC11 expressed in baculovirus infected insect S9 cells after 30 mins by fluorescence assay
T1 sequence (Q96DB2 whole entry): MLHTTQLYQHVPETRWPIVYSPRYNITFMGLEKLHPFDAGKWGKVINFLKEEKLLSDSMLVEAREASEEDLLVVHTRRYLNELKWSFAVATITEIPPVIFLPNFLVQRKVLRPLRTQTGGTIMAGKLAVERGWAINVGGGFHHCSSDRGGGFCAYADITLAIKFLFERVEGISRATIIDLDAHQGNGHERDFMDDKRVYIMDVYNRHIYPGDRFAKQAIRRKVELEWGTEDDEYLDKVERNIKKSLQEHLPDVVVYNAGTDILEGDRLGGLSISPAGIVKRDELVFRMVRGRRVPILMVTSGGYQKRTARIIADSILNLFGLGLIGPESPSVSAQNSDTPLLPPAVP

[9] = biological target: T2, Protein deacetylase HDAC6 (Homo sapiens) (UniProt Q9UBN7); settings: MV4-11, 12.5 nM
T2 sequence (whole entry): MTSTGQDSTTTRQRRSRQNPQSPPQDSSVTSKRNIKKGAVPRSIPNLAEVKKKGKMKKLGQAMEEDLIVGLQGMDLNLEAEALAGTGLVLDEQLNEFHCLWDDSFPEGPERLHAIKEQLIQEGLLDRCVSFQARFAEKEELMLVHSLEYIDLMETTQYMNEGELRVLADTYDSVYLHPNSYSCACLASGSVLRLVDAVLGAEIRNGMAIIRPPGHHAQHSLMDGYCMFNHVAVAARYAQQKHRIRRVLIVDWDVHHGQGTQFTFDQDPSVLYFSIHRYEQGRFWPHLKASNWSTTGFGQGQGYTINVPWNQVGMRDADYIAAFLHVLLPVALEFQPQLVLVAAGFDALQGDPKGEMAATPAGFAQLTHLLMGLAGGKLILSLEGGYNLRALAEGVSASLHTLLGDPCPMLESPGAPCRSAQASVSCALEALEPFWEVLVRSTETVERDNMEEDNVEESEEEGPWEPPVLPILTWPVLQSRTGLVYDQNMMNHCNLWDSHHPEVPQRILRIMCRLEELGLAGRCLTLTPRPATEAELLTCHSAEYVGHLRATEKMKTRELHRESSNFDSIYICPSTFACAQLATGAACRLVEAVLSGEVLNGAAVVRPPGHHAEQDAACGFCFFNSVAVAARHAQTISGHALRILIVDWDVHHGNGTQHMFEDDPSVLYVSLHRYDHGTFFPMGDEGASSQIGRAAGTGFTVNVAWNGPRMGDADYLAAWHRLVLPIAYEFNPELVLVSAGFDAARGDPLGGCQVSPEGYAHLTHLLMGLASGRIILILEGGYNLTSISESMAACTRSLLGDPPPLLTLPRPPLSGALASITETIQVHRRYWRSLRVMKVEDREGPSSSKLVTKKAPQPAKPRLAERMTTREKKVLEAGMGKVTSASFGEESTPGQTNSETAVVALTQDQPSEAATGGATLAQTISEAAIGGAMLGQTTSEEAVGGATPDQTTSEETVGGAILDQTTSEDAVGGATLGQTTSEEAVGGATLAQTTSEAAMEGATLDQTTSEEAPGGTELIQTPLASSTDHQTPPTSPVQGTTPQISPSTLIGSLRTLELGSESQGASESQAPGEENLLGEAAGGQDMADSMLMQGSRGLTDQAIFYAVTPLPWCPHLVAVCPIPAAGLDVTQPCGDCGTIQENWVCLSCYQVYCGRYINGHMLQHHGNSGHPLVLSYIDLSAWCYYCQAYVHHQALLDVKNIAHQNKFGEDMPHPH

[10] = biological target: Histone deacetylase 2 (Homo sapiens) (UniProt Q92769); settings: MV4-11, 12.5 to 200 nM
[11] = biological target: T3, Protein deacetylase HDAC6 (Homo sapiens, UniProt Q9UBN7); experiment: Inhibition of full length human recombinant HDAC6 expressed in baculovirus infected insect S9 cells using Ac-Leu-GlyLys(Ac)-AMC as substrate after 30 mins by fluorescence assay
T3 sequence (Q9UBN7 whole entry): T2 sequence (whole entry)

Chain of Histone deacetylase 3 (O15379 whole entry): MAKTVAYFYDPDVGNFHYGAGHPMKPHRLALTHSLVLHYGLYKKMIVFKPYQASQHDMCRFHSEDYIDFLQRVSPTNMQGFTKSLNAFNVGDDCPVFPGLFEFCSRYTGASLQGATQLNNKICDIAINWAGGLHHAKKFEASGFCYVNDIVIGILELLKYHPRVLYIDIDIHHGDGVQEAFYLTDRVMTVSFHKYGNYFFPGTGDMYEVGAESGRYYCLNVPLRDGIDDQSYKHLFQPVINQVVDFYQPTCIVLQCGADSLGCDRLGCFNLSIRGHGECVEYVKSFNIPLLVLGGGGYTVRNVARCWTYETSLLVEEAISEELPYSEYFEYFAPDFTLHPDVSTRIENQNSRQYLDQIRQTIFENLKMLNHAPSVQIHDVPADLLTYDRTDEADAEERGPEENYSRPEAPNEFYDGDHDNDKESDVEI
Chain of Histone deacetylase 2 (Homo sapiens) (Q92769 whole entry): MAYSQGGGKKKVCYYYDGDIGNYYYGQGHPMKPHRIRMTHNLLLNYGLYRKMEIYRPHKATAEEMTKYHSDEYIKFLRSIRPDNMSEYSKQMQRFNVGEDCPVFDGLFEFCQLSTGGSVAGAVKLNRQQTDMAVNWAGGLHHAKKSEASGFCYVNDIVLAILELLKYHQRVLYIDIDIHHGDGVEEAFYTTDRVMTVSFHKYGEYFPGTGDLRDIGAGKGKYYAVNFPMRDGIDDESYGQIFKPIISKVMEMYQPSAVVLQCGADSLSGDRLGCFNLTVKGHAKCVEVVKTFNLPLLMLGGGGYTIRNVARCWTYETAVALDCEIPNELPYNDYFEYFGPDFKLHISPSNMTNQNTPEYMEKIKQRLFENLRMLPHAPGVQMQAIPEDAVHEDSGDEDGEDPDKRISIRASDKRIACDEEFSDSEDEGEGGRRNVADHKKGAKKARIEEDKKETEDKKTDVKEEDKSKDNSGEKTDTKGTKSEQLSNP
Chain of Histone deacetylase 4 (P56524 whole entry): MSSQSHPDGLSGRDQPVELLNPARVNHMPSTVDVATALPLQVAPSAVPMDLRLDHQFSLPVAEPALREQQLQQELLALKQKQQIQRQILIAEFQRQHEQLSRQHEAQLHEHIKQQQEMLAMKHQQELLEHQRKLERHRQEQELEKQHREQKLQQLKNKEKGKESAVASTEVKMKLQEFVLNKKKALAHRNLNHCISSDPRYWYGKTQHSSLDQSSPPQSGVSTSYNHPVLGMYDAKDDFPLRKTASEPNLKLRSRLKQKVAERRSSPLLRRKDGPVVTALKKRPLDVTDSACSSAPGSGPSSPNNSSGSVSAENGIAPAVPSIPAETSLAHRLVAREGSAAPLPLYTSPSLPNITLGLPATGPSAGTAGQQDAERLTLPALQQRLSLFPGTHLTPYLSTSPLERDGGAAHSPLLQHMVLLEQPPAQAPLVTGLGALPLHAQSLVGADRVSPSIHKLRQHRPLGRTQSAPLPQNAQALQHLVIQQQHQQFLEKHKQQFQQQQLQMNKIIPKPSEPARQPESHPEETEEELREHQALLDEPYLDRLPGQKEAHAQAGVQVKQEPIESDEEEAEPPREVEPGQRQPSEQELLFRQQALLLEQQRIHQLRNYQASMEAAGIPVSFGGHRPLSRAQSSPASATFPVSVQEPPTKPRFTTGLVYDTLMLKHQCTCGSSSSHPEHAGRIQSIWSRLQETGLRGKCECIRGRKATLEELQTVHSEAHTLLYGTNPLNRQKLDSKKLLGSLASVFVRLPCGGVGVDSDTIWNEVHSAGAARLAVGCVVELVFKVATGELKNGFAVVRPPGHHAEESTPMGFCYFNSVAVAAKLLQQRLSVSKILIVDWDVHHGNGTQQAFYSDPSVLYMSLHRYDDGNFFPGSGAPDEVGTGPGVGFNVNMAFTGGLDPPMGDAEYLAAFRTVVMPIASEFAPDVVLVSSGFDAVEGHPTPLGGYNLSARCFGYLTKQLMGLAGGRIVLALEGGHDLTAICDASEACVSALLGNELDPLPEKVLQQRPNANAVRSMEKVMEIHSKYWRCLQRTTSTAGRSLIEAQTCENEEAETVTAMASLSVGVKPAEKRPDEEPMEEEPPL

Structure (SMILES): O=C(CCCCCOc1no[n+]([O-])c1S(=O)(=O)c1ccccc1)NO
- pIC50 [1]: 5.82
- pIC50 [2]: 5.65
- pIC50 [3]: 5.86
- pIC50 [4]: 5.76
- pIC50 (HUVEC): 4.57
- Activity (HEL [5]): 0.45%
- inhibition in vivo at 100 mg/kg/day (HEL [6]): 38%
- T/C (HEL [7]): 39%
- Activity (HEL [8]): Dose-dependent effect
- Activity (Mus musculus): Non-toxic
- pIC50 (Histone deacetylase 3): 6.27
- pIC50 (Histone deacetylase 4): 7.52
- pIC50 (Histone deacetylase 11): 6.22
- inhibition [9]: Active
- inhibition [10]: Active
- pIC50 [11]: 8.13
